Laboratory results published in ChEMBL document CHEMBL4000163, “Pyrazole derived ultra-short antimicrobial peptidomimetics with potent anti-biofilm activity” (Eur J Med Chem, 2017).
Converted amounts (≈) assume the structure as drawn. The source made the active and inactive calls. No cut-off for these calls is given here.

Columns and labels:
Staphylococcus aureus [1] = assay: Antimicrobial activity against Staphylococcus aureus KCTC 1621 using 4 hrs trypsin incubated compound measured after overnight incubation by radial diffusion assay; assay type: functional
Outline: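 Radial diffusion: mid-log cells (2×10^6 CFU/ml in LB) in 0.7% agarose. Peptide stock (10 mg/mL) added to trypsin in PBS (0.2 µg/mL), 4 h at 37 °C, stopped by liquid-nitrogen freezing; 10 µL on paper discs on the plates, overnight at 37 °C. Clearance-zone diameters measured.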

Escherichia coli [2] = assay: Antimicrobial activity against Escherichia coli KCTC 1682 assessed as disruption of bacterial cell membrane at 2 times MIC after 1 hr by transmission electron microscopy; assay type: functional
Outline: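 Bacteria at 2×10^7 CFU/mL in LB, washed three times in PBS. Peptide in PBS was added to a final 2 × MIC and incubated 1 h at 37 °C. Pelleted cells were resuspended in PBS, applied to glow-discharged carbon-film grids, negatively stained with 1% uranyl acetate for 1 min, and imaged by TEM at 120 kV.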

Pseudomonas aeruginosa [3] = assay: Antibiofilm activity against multidrug-resistant Pseudomonas aeruginosa CCARM 2095 after 24 hrs by crystal violet staining based method; assay type: functional; details: CCARM 2095, 24 h
Outline: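 MDRPA 2095 (1×10^6 cfu/mL) in MHB with 0.2% glucose, 24 h at 37 °C with or without peptide (2-fold dilutions, 1-64 µg/mL), six wells each. Wells washed with PBS, methanol-fixed, stained with 0.1% crystal violet 5 min, stain resolubilized in 95% ethanol, absorbance at 600 nm.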

Staphylococcus aureus [4] = assay: Antimicrobial activity against Staphylococcus aureus KCTC 1621 in presence of CaCl2; assay type: functional
Outline: (§1)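 MIC by microdilution with 2 × 10⁶ CFU/ml S. aureus KCTC 1621 in LB medium supplemented with physiological salt: 150 mM NaCl, 1 mM MgCl₂ or 2.5 mM CaCl₂; growth inhibition endpoint as in the standard MIC assay.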

RAW264.7 [5] = assay: Antiinflammatory activity in mouse RAW264.7 cells assessed as inhibition of LPS-induced TNF-alpha production preincubated with cells followed by LPS addition measured after 6 hrs by ELISA; assay type: functional, cell-based
Outline: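 RAW264.7 cells seeded at 5 × 10⁴ cells/well, left overnight, then given peptide at 37 °C. Unbound peptide was washed off with PBS (five washes) before LPS (20 ng/mL) was added for 6 h at 37 °C. TNF-α in the samples was measured by mouse ELISA. Mean ± SEM of technical triplicates, one-way ANOVA with Bonferroni post-test.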

[6] = Therapeutic index, ratio of MHC for sheep RBC to geometric mean of MICs for four bacterial strains
Pseudomonas aeruginosa [7] = assay: Antibacterial activity against multidrug-resistant Pseudomonas aeruginosa CCARM 2095 after 18 to 20 hrs by broth microdilution assay; assay type: functional; details: read-out: MIC100
Outline: (§2)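 Broth microdilution in 1% peptone: bacteria at 2 × 10⁶ CFU/mL mixed 1:1 with serial 2-fold peptide dilutions, 18-20 h at 37 °C; growth read as absorbance at 600 nm. MIC taken as lowest concentration giving 100% growth inhibition.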

Staphylococcus aureus [8] = assay: Antibacterial activity against methicillin resistant Staphylococcus aureus CCARM 3090 after 18 to 20 hrs by broth microdilution assay; assay type: functional; details: read-out: MIC100; outline: as §2
Staphylococcus aureus [9] = assay: Potency index, ratio of LL-37 MIC100 to compound MIC100 for Staphylococcus aureus KCTC 1621; assay type: functional
[10] = Therapeutic index, ratio of MHC for sheep RBC to geometric mean of MICs for four bacterial strains; remark: listed apart in the source
RAW264.7 [11] = assay: Cytotoxicity against mouse RAW264.7 cells up to 32 ug/mL after 2 days by MTT assay; assay type: cell-based; details: raw264.7, 48 h
Outline: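 Cells in DMEM with 10% FBS seeded at 2×10^4 cells/well and incubated 24 h at 37 °C, 5% CO₂. Serial 2-fold peptide dilutions were added for 2 days, then MTT for 4 h. Formazan was dissolved in 20% SDS/0.01 M HCl and read at 570 nm. Survival is expressed as a percentage of untreated cells.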

Staphylococcus aureus [12] = assay: Potency index, ratio of melittin MIC100 to compound MIC100 for methicillin resistant Staphylococcus aureus CCARM 3095; assay type: functional
Staphylococcus aureus [13] = assay: Antimicrobial activity against Staphylococcus aureus KCTC 1621 in presence of MgCl2; assay type: functional; outline: as §1
Staphylococcus aureus [14] = assay: Potency index, ratio of melittin MIC100 to compound MIC100 for methicillin resistant Staphylococcus aureus CCARM 3089; assay type: functional
Staphylococcus aureus [15] = assay: Potency index, ratio of melittin MIC100 to compound MIC100 for Staphylococcus aureus KCTC 1621; assay type: functional
Pseudomonas aeruginosa [16] = assay: Potency index, ratio of melittin MIC100 to compound MIC100 for Pseudomonas aeruginosa KCTC 1637; assay type: functional
RAW264.7 [17] = assay: Antiinflammatory activity in mouse RAW264.7 cells assessed as inhibition of LPS-induced nitric oxide production after 24 hrs by Griess method; assay type: functional, cell-based
Outline: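 RAW264.7 macrophages (5×10^5 cells/mL) stimulated with LPS (20 ng/mL), with or without peptide, for 24 h. Supernatants were mixed 1:1 with Griess reagent (1% sulfanilamide, 0.1% naphthylethylenediamine, 2% phosphoric acid) for 10 min at room temperature, read at 540 nm, and quantified against an NaNO₂ standard curve. Mean ± SEM of technical triplicates, ANOVA with Bonferroni post-test.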

Staphylococcus aureus [18] = assay: Antibacterial activity against methicillin resistant Staphylococcus aureus CCARM 3095 after 18 to 20 hrs by broth microdilution assay; assay type: functional; details: read-out: MIC100; outline: as §2
[19] = test system: Staphylococcus epidermidis; assay: Antimicrobial activity against Staphylococcus epidermidis KCTC 1917 incubated for 18 to 20 hrs by broth microdilution assay; assay type: functional; details: read-out: MIC100
Outline: (§3)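 Broth microdilution in 1% peptone. Inoculum was 2 × 10⁶ CFU/mL mixed 1:1 with serial 2-fold peptide dilutions and incubated 18–20 h at 37 °C. Growth was read as absorbance at 600 nm; MIC is the lowest peptide concentration giving 100% growth inhibition.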

Escherichia coli [20] = assay: Antimicrobial activity against Escherichia coli KCTC 1682 in presence of MgCl2; assay type: functional
Outline: (§4)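 MIC in LB medium with added 150 mM NaCl, 1 mM MgCl₂ or 2.5 mM CaCl₂. Inoculum of 2 × 10⁶ CFU/mL with peptide. Otherwise as the broth microdilution MIC assay; MIC is the lowest concentration giving 100% growth inhibition.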

RAW264.7 [21] = assay: Antiinflammatory activity in mouse RAW264.7 cells assessed as inhibition of LPS-induced iNOS mRNA expression at 16 ug/mL after 6 hrs by RT-PCR method; assay type: functional, cell-based
Outline: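 RAW264.7 cells plated at 5×10^5 cells/well and cultured overnight. They were stimulated with 20 ng/mL LPS, with or without peptide, in DMEM with 10% bovine serum, for 3 h (TNF-α) or 6 h (iNOS). Total RNA was reverse-transcribed with oligo(dT)15 primers and amplified for 30 cycles (annealing 55 °C). mRNA was analysed by PCR.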

[22] = Therapeutic index, ratio of MHC for sheep RBC to MIC for Staphylococcus aureus KCTC 1621
Pseudomonas aeruginosa [23] = assay: Antimicrobial activity against Pseudomonas aeruginosa KCTC 1637 incubated for 18 to 20 hrs by broth microdilution assay; assay type: functional; details: read-out: MIC100; outline: as §3
Escherichia coli [24] = assay: Antimicrobial activity against Escherichia coli KCTC 1682 in presence of CaCl2; assay type: functional; outline: as §4

**Q.** Which Activity (Staphylococcus aureus [1]) does the source give for `N=C(N)NCCC[C@H](NC(=O)c1nn(CCc2cccc3ccccc23)cc1NC(=O)[C@H](CCCNC(=N)N)NC(=O)c1nn(CCc2cccc3ccccc23)cc1N)C(N)=O` here?
**A.** Active

**Q.** And the Activity (Escherichia coli [2])?
**A.** Active

**Q.** What about the IC90 (Pseudomonas aeruginosa [3]) of the same molecule?
**A.** 16 µg/mL (≈ 18.7 µM)

**Q.** What about the MIC (Staphylococcus aureus [4]) of the same molecule?
**A.** 8 µg/mL

**Q.** What about the inhibition (RAW264.7 [5]) of the same molecule?
**A.** Dose-dependent effect

**Q.** And the TI [6]?
**A.** 53.9

**Q.** What about the MIC (Pseudomonas aeruginosa [7]) of the same molecule?
**A.** 8 µg/mL (≈ 9.35 µM)

**Q.** What about the MIC (Staphylococcus aureus [8]) of the same molecule?
**A.** 8 µg/mL (≈ 9.35 µM)

**Q.** What about the Ratio (Staphylococcus aureus [9]) of the same molecule?
**A.** 8

**Q.** And the TI [10]?
**A.** 53.9

**Q.** What about the Activity (RAW264.7 [11]) of the same molecule?
**A.** Non-Toxic

**Q.** What about the Ratio (Staphylococcus aureus [12]) of the same molecule?
**A.** 2 - 4

**Q.** What about the MIC (Staphylococcus aureus [13]) of the same molecule?
**A.** 8 µg/mL

**Q.** And the Ratio (Staphylococcus aureus [14])?
**A.** 2 - 4

**Q.** And the Ratio (Staphylococcus aureus [15])?
**A.** 4

**Q.** What about the Ratio (Pseudomonas aeruginosa [16]) of the same molecule?
**A.** 4

**Q.** What about the inhibition (RAW264.7 [17]) of the same molecule?
**A.** Dose-dependent effect

**Q.** What about the MIC (Staphylococcus aureus [18]) of the same molecule?
**A.** 4 µg/mL (≈ 4.67 µM)

**Q.** What about the MIC [19] of the same molecule?
**A.** 32 µg/mL (≈ 37.4 µM)

**Q.** And the MIC (Escherichia coli [20])?
**A.** 32 µg/mL

**Q.** What about the inhibition (RAW264.7 [21]) of the same molecule?
**A.** Active

**Q.** And the TI [22]?
**A.** 53.9

**Q.** What about the MIC (Pseudomonas aeruginosa [23]) of the same molecule?
**A.** 8 µg/mL (≈ 9.35 µM)

**Q.** What about the MIC (Escherichia coli [24]) of the same molecule?
**A.** 32 µg/mL
